# Reference: paper PMC4618641 (Pharmacology Research & Perspectives, 2015)
# pIC50: −log10 of the molar value. Entries after “also recorded” stand apart in the source; their conditions may differ.
# Legend:
# DU145TXR cells [1] = test: Potentiation assay; type: cell-based, human; conditions: 10 nmol/L - 25 μmol/L inhibitor, 48 h
# How it was run: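 Paclitaxel-selected DU145TXR (maintained in 10 nmol/L paclitaxel) seeded, then after 48 h co-treated 48 h with 500 nmol/L paclitaxel plus inhibitor at 10 nmol/L–25 μmol/L (400X DMSO solutions), triplicate wells; parallel run without paclitaxel. MTT read at 570 minus 720 nm. Survival relative to DMSO-treated wells without inhibitor; ≥6 replicates from ≥2 experiments. PC50 from a four-parameter variable-slope fit.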
# DU145TXR cells [2] = test: Dose-dependent sensitization to paclitaxel; type: cell-based, human; conditions: for Synergy with paclitaxel (isobologram): DU145TXR, 5, 10, 25 μmol/L compound
# DU145TXR cells [3] = test: Reversal of resistance to doxorubicin; type: cell-based, human; conditions: 25 μmol/L compound, data not shown
# HFL1 cells = test: Intrinsic cytotoxicity assay; type: cell-based, human; conditions: for Decrease in cell viability: HFL1, 25 μmol/L compound, not shown; for pIC50: Homo sapiens, HFL1, 48 h, read-out: IC50 (compound alone, estimated)
# How it was run: (§1)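 Cells seeded at 2 × 10^4 cells/mL, grown 48 h, then exposed 48 h to test compound at 0.05–50 μmol/L from 200X DMSO solutions, with DMSO controls (n = 12/plate). PBS rinse, then fresh medium for 24 h and MTT for 4 h; A570 minus A720, blank subtracted. Survival is relative to DMSO; ≥6 replicates, ≥2 experiments. IC50 from a four-parameter fit constrained 0–100. HFL1 grown in F-12K on collagen-treated surfaces.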
# DU145 cells = test: Intrinsic cytotoxicity assay; type: cell-based, human; conditions: for pIC50: Homo sapiens, DU-145, 48 h, read-out: IC50 (compound alone, estimated)
# How it was run: as §1
# DU145TXR cells [4] = test: Intrinsic cytotoxicity assay; type: cell-based, human; conditions: for pIC50: Homo sapiens, 48 h, read-out: IC50 (compound alone, estimated)
# How it was run: as §1
# P-gp [5] = conditions: in the presence of the transport substrate verapamil; ref Brewer et al. [2014]; cited from earlier work
# P-gp [6] = conditions: ref Brewer et al. [2014]; cited from earlier work
# DU145TXR cells [7] = test: MTT cell viability assay, chemotherapeutics on multidrug-resistant DU145TXR; type: cell-based, human
# [8] = system: DU145 human prostate cancer cells; test: MTT cell viability assay, chemotherapeutics on naïve DU145; type: cell-based
# How it was run: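 DU145 in RPMI-1640 with 10% FBS, seeded at 2 × 10^4 cells/mL, then after 48 h given a paclitaxel (or doxorubicin) range from 400X DMSO dilutions for 48 h. PBS rinse, fresh medium 24 h, then MTT 4 h; formazan dissolved in DMSO, read at 570 minus 720 nm. Survival relative to DMSO controls (n = 12/plate); ≥9 replicates from ≥3 experiments.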
Structure (SMILES),Effect on sensitivity of DU145TXR to 500 nmol/L paclitaxel (DU145TXR cells [1]),Synergy with paclitaxel (isobologram) (DU145TXR cells [2]),Resensitization to doxorubicin (DU145TXR cells [3]),Decrease in cell viability (HFL1 cells) [%],pIC50 (HFL1 cells),pIC50 (DU145 cells),pIC50 (DU145TXR cells [4]),Inhibition of verapamil-stimulated ATP hydrolysis (P-gp [5]),"Effect on nucleotide binding (ESR, SL-ATP) (P-gp [6])",other results
"Cc1cc(C)c(-c2cc(NC(=O)CSc3n[nH]c(C4CC4)n3)n(-c3ccccc3)n2)cc1C [Compound 29, 2-[(5-cyclopropyl-1H-1,2,4-triazol-3-yl)sulfanyl]-N-[2-phenyl-5-(2,4,5-trimethylphenyl)pyrazol-3-yl]acetamide]",strongly affected the sensitivity,strong synergistic effect,resensitized the MDR prostate cancer cells to doxorubicin to levels that are comparable with the naïve DU145 cell line,35,4.38,4.47,4.41,inhibit ATP hydrolysis,did not affect nucleotide-binding characteristics,–
COc1cccc2c1C(=O)c1c(O)c3c(c(O)c1C2=O)C[C@@](O)(C(=O)CO)C[C@@H]3O[C@H]1C[C@H](N)[C@H](O)[C@H](C)O1 [doxorubicin],–,–,–,–,–,–,–,–,–,Fold resistance (IC50 DU145TXR / IC50 DU145) (DU145TXR cells [7]; DU145TXR compared to DU145): over eightfold; also recorded: about eightfold
"COC(=O)c1ccc(C(c2c(O)oc3ccccc3c2=O)c2c(O)oc3ccccc3c2=O)cc1 [Compound 19, methyl 4-[bis(2-hydroxy-4-oxochromen-3-yl)methyl]benzoate]",no apparent effect,–,–,–,–,4.00,–,inhibit ATP hydrolysis,directly interfered with nucleotide binding,"Effect on sensitivity of DU145TXR to 500 nmol/L paclitaxel (DU145TXR cells [1]; listed as compound 19): no effect on the toxicity of paclitaxel; Effect on cell viability in sensitization experiments (DU145TXR cells [2]; DU145TXR, paclitaxel, 5, 10, 25 μmol/L compound): did not show any effect on cell viability"
"COc1ccc(CCN(C)CCCC(C#N)(c2ccc(OC)c(OC)c2)C(C)C)cc1OC (centres unmarked) [Verapamil, verapamil, reference compound]",–,–,–,–,–,4.12,3.68,–,–,–
"CCOC(=O)C1(CCCc2ccccc2)CCCN(C(=O)c2ccc3c(c2)OCO3)C1 (centres unmarked) [Compound 45, ethyl 1-(1,3-benzodioxole-5-carbonyl)-3-(3-phenylpropyl)piperidine-3-carboxylate]",strongly affected the sensitivity,strong synergistic effect,resensitized the MDR prostate cancer cells to doxorubicin to levels that are comparable with the naïve DU145 cell line,13,4.21,4.39,3.97,inhibit ATP hydrolysis,directly interfered with nucleotide binding,"Cells killed (DU145 cells; DU145, 25 μmol/L compound, not shown): 31%; Cells killed (DU145TXR cells [4]; DU145TXR, 25 μmol/L compound, not shown): 36%"
"CCC(C(=O)N1CCN(c2ccc(OC)cc2)CC1)n1nc(C)c2sc3ccccc3c2c1=O (centres unmarked) [Compound 34, 2-[1-[4-(4-methoxyphenyl)piperazin-1-yl]-1-oxobutan-2-yl]-4-methyl-[1]benzothiolo[2,3-d]pyridazin-1-one]",strongly affected the sensitivity,strong synergistic effect,resensitized the MDR prostate cancer cells to doxorubicin to levels that are comparable with the naïve DU145 cell line,23,3.88,4.36,3.39,inhibit ATP hydrolysis,directly interfered with nucleotide binding,–
"CC(=O)O[C@H]1C(=O)[C@@]2(C)[C@H]([C@H](OC(=O)c3ccccc3)[C@]3(O)C[C@H](OC(=O)[C@H](O)[C@@H](NC(=O)c4ccccc4)c4ccccc4)C(C)=C1C3(C)C)[C@]1(OC(C)=O)CO[C@@H]1C[C@@H]2O [Paclitaxel, paclitaxel]",–,–,–,–,–,–,–,–,–,"Survival at 500 nmol/L paclitaxel [8]: < 10%; Survival at 500 nmol/L paclitaxel (DU145TXR cells [7]; DU145TXR): > 85%; pIC50 (DU145TXR cells [7]; read-out: IC50 of chemotherapeutic alone, DU145TXR, 48 h incubation, MTT): 5.42"
